ChEMBL document CHEMBL5696442, “Discovery of type II inhibitors of TGFβ-activated kinase 1 (TAK1) and mitogen-activated protein kinase kinase kinase kinase 2 (MAP4K2)” (J Med Chem, 2015)

Experiments:
[1] = biological target: Tyrosine-protein kinase Lck (Homo sapiens) (UniProt P06239); test: Inhibition of LCK (unknown origin) at 1 uM by Ambit Kinomescan binding assay relative to control
[2] = biological target: TGF-beta receptor type-2 (Homo sapiens) (UniProt P37173); test: Inhibition of TGFBR2 (unknown origin) at 1 uM by Ambit Kinomescan binding assay relative to control
[3] = biological target: STE20-like serine/threonine-protein kinase (Homo sapiens) (UniProt Q9H2G2); test: Inhibition of SLK Lys2 labeling site harbouring DLKAGNILFTLDGDIK in human A-375 cells at 5 uM by KiNativ Profiling analysis relative to control; type: cell-based
[4] = biological target: Serine/threonine-protein kinase SMG1 (Homo sapiens) (UniProt Q96Q15); test: Inhibition of SMG1 ATP labeling site harbouring DTVTIHSVGGTITILPTKTKPK in human A-375 cells at 0.5 uM by KiNativ Profiling analysis relative to control; type: cell-based
Procedure, shortened: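 Live A375 melanoma cells treated with compound at 5 or 0.5 μM, then lysed. Lysate kinases were labeled with a lysine-reactive ATP or ADP-biotin probe. Inhibition was read as protection of labeling sites from the probe.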

[5] = biological target: Peripheral plasma membrane protein CASK (Homo sapiens) (UniProt O14936); test: Inhibition of CASK K1 labeling site in human Huh-7 cells at 1 uM by KiNativ Profiling analysis relative to control
[6] = biological target: T1, Serine/threonine-protein kinase NLK (Homo sapiens) (UniProt Q9UBE8); test: Inhibition of NLK (unknown origin) at 10 uM by Ambit Kinomescan binding assay relative to control; values are per cent of control
T1 sequence (whole entry): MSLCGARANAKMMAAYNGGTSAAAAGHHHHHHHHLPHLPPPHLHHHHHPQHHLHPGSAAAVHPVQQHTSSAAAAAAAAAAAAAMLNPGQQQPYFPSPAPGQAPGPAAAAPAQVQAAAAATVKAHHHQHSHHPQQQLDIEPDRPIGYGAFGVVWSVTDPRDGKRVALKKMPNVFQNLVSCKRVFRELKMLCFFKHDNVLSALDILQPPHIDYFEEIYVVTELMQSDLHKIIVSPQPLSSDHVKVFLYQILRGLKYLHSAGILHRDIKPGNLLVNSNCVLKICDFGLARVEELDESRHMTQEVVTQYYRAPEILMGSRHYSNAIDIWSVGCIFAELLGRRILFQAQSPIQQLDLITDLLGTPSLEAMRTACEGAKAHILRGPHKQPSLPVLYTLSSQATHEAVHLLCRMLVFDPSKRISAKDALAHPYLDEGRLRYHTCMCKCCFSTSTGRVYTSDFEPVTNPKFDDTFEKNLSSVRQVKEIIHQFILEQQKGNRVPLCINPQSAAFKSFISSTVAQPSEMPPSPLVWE

[7] = biological target: T2, Serine/threonine-protein kinase TAO1 (Homo sapiens) (UniProt Q7L7X3); test: Inhibition of TAOK1 (unknown origin) at 10 uM by Ambit Kinomescan binding assay relative to control; values are per cent of control
T2 sequence (whole entry): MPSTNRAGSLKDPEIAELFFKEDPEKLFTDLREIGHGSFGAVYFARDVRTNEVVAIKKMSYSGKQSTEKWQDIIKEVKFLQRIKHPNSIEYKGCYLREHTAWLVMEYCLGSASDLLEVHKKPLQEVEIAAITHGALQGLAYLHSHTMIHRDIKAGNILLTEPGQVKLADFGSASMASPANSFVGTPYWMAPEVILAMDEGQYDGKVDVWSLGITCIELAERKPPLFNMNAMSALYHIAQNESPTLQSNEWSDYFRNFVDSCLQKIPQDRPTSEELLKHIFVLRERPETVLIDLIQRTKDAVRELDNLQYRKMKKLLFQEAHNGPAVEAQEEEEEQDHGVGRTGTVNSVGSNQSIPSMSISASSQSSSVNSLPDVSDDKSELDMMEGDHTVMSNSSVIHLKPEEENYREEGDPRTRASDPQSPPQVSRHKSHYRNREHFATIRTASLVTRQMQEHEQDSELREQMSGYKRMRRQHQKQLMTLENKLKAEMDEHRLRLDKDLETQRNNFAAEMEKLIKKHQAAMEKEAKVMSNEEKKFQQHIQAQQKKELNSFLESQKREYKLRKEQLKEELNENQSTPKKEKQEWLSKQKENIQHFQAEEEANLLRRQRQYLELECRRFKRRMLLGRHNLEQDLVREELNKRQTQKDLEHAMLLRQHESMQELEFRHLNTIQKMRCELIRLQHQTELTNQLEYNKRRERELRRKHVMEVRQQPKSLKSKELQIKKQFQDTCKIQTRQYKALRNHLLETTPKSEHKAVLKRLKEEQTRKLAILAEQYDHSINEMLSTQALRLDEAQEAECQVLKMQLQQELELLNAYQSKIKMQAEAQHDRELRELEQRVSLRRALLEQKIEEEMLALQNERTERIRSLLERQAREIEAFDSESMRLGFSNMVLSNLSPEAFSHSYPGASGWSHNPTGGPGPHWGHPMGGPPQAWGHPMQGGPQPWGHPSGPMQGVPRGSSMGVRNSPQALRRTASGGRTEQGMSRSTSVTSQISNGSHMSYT

[8] = biological target: Serine/threonine-protein kinase VRK2 (Homo sapiens) (UniProt Q86Y07); test: Inhibition of VRK2 Lys2 labeling site in human Huh-7 cells at 1 uM by KiNativ Profiling analysis relative to control; type: cell-based
Chain of Serine/threonine-protein kinase VRK2 (Homo sapiens) (Q86Y07 whole entry): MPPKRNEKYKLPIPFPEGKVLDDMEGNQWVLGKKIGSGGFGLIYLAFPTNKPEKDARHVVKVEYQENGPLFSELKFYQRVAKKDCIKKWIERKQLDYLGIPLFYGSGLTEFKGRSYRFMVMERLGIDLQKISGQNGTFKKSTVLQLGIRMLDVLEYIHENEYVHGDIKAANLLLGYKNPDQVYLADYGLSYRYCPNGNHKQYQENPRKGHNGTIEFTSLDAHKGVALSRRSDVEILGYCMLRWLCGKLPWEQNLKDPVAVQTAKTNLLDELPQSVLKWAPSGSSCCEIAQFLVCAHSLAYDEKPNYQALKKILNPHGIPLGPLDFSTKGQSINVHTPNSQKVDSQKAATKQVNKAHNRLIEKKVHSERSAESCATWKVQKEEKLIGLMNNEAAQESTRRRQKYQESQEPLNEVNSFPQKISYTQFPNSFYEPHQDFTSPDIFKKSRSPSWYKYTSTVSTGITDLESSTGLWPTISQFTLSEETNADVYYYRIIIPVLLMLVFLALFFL

Chain of TGF-beta receptor type-2 (Homo sapiens) (P37173 whole entry): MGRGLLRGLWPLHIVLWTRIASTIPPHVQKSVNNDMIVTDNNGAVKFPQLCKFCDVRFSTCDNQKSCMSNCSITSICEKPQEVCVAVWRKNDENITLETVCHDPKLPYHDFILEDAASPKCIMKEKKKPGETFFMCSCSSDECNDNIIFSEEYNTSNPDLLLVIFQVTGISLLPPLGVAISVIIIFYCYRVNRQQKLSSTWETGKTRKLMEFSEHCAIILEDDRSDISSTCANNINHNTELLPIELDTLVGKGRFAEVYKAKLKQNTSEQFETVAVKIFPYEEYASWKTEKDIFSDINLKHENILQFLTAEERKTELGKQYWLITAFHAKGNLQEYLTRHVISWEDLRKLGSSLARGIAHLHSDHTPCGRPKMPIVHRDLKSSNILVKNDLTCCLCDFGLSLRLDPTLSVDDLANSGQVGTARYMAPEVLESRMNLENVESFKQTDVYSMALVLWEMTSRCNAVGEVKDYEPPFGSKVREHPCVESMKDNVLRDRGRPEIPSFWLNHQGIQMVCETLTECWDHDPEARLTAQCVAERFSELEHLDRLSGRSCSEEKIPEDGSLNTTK
Chain of STE20-like serine/threonine-protein kinase (Homo sapiens) (Q9H2G2 whole entry, looked up): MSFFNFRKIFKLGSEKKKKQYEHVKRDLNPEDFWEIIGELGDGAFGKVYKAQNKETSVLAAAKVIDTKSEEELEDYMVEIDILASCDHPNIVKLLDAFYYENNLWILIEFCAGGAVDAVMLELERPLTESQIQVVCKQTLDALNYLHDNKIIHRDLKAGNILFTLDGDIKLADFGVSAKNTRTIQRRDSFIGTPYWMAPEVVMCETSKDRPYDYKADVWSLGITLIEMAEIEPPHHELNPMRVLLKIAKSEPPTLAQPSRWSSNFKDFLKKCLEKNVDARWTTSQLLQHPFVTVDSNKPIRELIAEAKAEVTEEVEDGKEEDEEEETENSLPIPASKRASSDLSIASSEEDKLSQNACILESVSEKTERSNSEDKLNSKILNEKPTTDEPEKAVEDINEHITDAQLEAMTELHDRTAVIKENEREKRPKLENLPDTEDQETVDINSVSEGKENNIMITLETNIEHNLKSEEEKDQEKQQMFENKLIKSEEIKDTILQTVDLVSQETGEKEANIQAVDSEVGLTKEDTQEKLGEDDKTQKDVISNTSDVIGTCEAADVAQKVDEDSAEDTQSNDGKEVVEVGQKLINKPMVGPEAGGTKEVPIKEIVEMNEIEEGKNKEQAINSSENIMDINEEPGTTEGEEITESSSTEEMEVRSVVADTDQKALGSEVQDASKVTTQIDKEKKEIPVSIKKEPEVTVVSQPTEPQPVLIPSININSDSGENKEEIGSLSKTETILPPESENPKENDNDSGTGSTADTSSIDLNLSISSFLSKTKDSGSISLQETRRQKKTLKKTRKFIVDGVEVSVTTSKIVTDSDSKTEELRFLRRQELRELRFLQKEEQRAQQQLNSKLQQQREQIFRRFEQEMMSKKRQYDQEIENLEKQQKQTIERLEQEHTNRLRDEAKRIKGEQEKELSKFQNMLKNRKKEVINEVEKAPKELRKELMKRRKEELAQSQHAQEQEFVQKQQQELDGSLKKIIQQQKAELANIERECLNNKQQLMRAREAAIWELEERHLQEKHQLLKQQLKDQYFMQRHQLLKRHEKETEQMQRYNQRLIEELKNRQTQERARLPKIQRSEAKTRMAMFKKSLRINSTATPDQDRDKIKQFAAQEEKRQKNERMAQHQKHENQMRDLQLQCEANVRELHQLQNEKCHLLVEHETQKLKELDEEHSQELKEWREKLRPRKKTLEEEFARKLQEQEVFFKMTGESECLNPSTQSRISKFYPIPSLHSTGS
Chain of Peripheral plasma membrane protein CASK (Homo sapiens) (O14936 whole entry, looked up): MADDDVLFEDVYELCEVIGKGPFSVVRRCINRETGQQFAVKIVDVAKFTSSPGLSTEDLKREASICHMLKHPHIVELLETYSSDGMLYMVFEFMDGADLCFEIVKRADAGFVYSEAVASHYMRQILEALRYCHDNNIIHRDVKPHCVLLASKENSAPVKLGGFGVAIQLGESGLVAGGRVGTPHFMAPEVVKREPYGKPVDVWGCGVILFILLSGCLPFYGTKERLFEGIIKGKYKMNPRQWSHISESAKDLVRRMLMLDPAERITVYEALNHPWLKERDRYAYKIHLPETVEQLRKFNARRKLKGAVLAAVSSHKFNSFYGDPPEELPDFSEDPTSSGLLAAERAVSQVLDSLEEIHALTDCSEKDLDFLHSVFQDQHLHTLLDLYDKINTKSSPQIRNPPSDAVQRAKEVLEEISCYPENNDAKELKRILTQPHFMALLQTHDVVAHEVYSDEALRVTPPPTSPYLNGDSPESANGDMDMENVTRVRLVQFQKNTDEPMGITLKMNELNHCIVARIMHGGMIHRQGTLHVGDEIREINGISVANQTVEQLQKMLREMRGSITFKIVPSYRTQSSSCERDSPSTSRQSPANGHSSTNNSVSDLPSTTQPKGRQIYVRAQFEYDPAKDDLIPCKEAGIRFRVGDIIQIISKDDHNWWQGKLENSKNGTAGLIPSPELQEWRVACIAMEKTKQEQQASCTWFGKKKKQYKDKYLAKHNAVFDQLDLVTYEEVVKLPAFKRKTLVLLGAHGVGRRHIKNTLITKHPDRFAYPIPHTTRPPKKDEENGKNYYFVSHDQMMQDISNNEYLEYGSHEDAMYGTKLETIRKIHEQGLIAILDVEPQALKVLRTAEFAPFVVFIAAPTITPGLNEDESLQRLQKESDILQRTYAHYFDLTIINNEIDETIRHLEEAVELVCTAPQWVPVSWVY
Chain of Tyrosine-protein kinase Lck (Homo sapiens) (P06239 2-509 limits assumed): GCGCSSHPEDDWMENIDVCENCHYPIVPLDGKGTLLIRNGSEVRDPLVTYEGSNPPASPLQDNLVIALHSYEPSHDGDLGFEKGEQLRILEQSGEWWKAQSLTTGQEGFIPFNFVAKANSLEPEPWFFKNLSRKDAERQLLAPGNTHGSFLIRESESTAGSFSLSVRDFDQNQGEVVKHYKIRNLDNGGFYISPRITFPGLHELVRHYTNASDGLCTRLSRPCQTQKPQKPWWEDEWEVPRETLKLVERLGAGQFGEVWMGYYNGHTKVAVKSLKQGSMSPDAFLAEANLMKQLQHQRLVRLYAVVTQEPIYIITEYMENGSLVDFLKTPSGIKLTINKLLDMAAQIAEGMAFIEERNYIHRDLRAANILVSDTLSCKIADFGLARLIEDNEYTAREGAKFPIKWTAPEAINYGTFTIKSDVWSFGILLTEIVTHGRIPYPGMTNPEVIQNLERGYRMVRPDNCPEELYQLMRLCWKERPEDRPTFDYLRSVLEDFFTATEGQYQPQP

## CCN1CCN(Cc2ccc(NC(=O)c3ccc(C)c(/C=C/c4cnc5[nH]ccc5c4OC)c3)cc2C(F)(F)F)CC1
[1]
  inhibition: 0.35%
[2]
  inhibition: 52%
[3]
  inhibition: 12.2%

## CCN1CCN(Cc2ccc(NC(=O)c3ccc(C)c(Oc4ccnc5[nH]ccc45)c3)cc2C(F)(F)F)CC1
[4]
  inhibition: -9.1%
[5]
  inhibition: 3.8%
[6]
  percent of control: 14%
[7]
  residual activity: 3%

## CNc1cc(Oc2cc(C(=O)Nc3cc(N4CCN(C)CC4)cc(C(F)(F)F)c3)ccc2C)ncn1
[8]
  inhibition: 40.4%
